IDH1 mut inh: blocks human IDH1 R132H reductase activity | O75874 | diaphorase/resazurin fluorescence, 60 min | inhibition, % at 10 µM | 70,000 compounds, 0.18% hits; in the data active = inhibition above about 34%; inconclusive = no clear call, values can overlap the other calls; inactive = below about 11%;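 also: 0% = DMSO and 100% = no enzyme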
Target sequence (O75874 whole entry R132H): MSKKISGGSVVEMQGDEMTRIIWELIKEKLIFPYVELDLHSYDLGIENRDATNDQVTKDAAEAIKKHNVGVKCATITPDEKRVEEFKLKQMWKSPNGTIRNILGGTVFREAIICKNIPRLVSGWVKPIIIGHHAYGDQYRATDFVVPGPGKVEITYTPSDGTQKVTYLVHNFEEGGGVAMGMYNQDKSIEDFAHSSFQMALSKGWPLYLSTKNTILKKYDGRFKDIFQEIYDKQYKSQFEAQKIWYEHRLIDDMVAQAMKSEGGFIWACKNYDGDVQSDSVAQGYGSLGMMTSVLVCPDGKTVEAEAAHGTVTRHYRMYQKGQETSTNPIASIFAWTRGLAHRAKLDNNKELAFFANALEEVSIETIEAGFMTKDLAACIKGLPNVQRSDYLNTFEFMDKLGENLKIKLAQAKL
KDM4C inh: inhibitors of human demethylase GASC-1 KDM4C; Q9H3R0; GST-KDM4C 2-372, H3K9me3 peptide, LANCE TR-FRET; inhibition, % at 12.5 µM; 96,000 compounds, 0.15% hits; AID 720574;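 active = mean replicate inhibition above about 25%, with at least 55% of replicates also reaching it, limit read from the data, passing the limit was not always enough; inconclusive = only one of those two conditions met; inactive = neither condition met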
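reagent = H3K9me3 peptide substrate, Fe(II), 2-oxoglutarate | system = GST-tagged GASC-1 (JMJD2C) catalytic fragment, aa 2-372 | amount = enzyme final amount 10 nM | read-out = Fall in 671/618 emission ratio as inhibition | medium = HEPES buffer, pH 7.5, plus ascorbate | schedule = 30 min reaction, 60 min detection, RT | measured by = LANCE TR-FRET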
T cruzi growth-1: T. cruzi proliferation inhibition; T. cruzi beta-gal in NIH3T3, GalScreen luminescence, 90 h; inhibition, % at 8.34 µM; 77,000 compounds, 5.9% hits; AID 624255;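 active = mean inhibition above about 93%, with at least 55% of replicates each passing it, limit read from the data, passing the limit was not always enough; inconclusive = only one of those two conditions holds; inactive = neither condition holds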
T cruzi growth-2: inhibitors of T. cruzi proliferation. shares compounds with T cruzi growth-1. T. cruzi beta-gal in NIH3T3, GalScreen luminescence, 90 h. inhibition, % at 8.35 µM. 5,600 compounds, 72% hits. AID 651739;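 active = mean replicate inhibition above about 95% and at least 55% of replicates individually reaching it, limit read from the data; inconclusive = only one of the two criteria is met; inactive = neither criterion is met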
T cruzi growth-3: blocks T. cruzi growth in NIH3T3 host cells; shares compounds with T cruzi growth-1; 5,600 compounds, 21% hits; T. cruzi beta-gal in NIH3T3, GalScreen luminescence, 90 h; inhibition, % at 2.09 µM;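 active = mean inhibition above about 95%, with at least 55% of replicates also reaching it, limit read from the data; inconclusive = meets just one of the two conditions; inactive = meets neither condition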;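 also: plate controls were neutral control median for no effect and positive control median for full effect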
NIH3T3 tox: kills mouse NIH/3T3 fibroblasts; shares compounds with T cruzi growth-1; NIH/3T3 viability, CellTiter-Glo ATP luminescence, 90 h; cytotoxicity (signal decrease), % at 8.35 µM; 5,600 compounds, 14% hits;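 active = mean signal decrease across replicates above about 35% based on untreated-well scatter, with enough replicates individually passing, limit read from the data; inconclusive = no rule stated though some were filed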;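 also: 0% = median of neutral control wells and 100% = median of positive control wells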
3T3 cytotox 2: NIH/3T3 (mouse) viability loss. shares compounds with T cruzi growth-1. NIH/3T3 viability, CellTiter-Glo ATP luminescence, 90 h. inhibition, % at 24.9 µM. 5,600 compounds, 56% hits. AID 651744;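 active = mean loss of cell viability signal at or above a set limit, and enough replicates individually reaching it; inconclusive = meets only the mean limit or only the replicate share; inactive = meets neither condition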;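 also: 0% = median of neutral control wells and 100% = median of positive control wells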
An asterisk follows results filed as active; ? = inconclusive; · = not tested or not shown. The full list was thinned out, with hits kept by preference.

SMILES	IDH1 mut inh	KDM4C inh	T cruzi growth-1	T cruzi growth-2	T cruzi growth-3	NIH3T3 tox	3T3 cytotox 2
C[C@@H]1CCCCO[C@H](CN(C)S(=O)(=O)c2ccccc2)[C@H](C)CN([C@@H](C)CO)C(=O)c2cc(NC(=O)Nc3ccc(F)cc3)ccc2O1	·	-3	105*	109*	66	-25	24
COc1cccc2cc(C(=O)CC3(O)C(=O)N(Cc4ccccc4)c4ccc(Br)cc43)c(=O)oc12 (stereo not given)	0	·	·	·	·	·	·
C[C@@H]1CN([C@H](C)CO)C(=O)c2cc(C3=CCCC3)cnc2O[C@H]1CN(C)C(=O)Nc1ccc(F)cc1	·	3	46	·	·	·	·
COCC#Cc1ccc2c(c1)O[C@@H](CN(C)Cc1ccccc1)[C@H](C)CN([C@H](C)CO)S2(=O)=O	-1	-4	109*	93	45	53*	106*
C[C@@H]1CCCCO[C@@H](CN(C)C(=O)Nc2cccc3ccccc23)[C@@H](C)CN([C@H](C)CO)C(=O)c2cc(NS(=O)(=O)c3ccc(Cl)cc3)ccc2O1	4	-2	32	·	·	·	·
C[C@@H]1CN([C@@H](C)CO)S(=O)(=O)c2ccc(C#CCN(C)C)cc2O[C@@H]1CN(C)Cc1ccccn1	-3	8	?	82	68	31	28*
CCOC(=O)c1c(C)sc2c(C)c(C)[nH]c12	-4	·	·	·	·	·	·
C[C@@H]1CN([C@H](C)CO)S(=O)(=O)c2ccc(C#CC3CC3)cc2O[C@@H]1CN(C)C(=O)Cc1ccncc1	·	-1	?	102*	68	17	16
Cc1nnc(SCC(=O)Nc2ccc(C)c([N+](=O)[O-])c2)s1	0	·	·	·	·	·	·
OC[C@@H]1[C@H](c2ccc(-c3ccc(F)cc3)cc2)[C@H]2CN(Cc3ccncc3)CCCCN12	·	3	108*	92	70	?	104*
C[C@@H]1CCCCO[C@@H](CN(C)C(=O)Nc2ccc(C(F)(F)F)cc2)[C@@H](C)CN([C@H](C)CO)C(=O)c2cc(NC(=O)CCC(F)(F)F)ccc2O1	·	-1	63	·	·	·	·
C[C@@H]1CN([C@@H](C)CO)C(=O)c2cc(NC(=O)Nc3ccc4c(c3)OCO4)ccc2O[C@@H](C)CCCCO[C@@H]1CN(C)Cc1ccc2c(c1)OCO2	-1	0	·	·	·	·	·
COc1ccc(NC(=O)CNC(=O)c2ccccc2)cc1Cl	0	·	·	·	·	·	·
CCn1c2ccccc2n2c(SCC(=O)Nc3ccc(C)cc3)nnc12	0	·	·	·	·	·	·
O=C(C[C@H]1CC[C@@H]2[C@H](COC[C@@H](O)CN2C(=O)Nc2ccc(Cl)c(Cl)c2)O1)NCc1ccncc1	·	-3	111*	69	1	-1	10
COCc1nc2ccccc2n1CCOc1ccc(Cl)cc1	-1	·	·	·	·	·	·
COc1ccccc1S(=O)(=O)N(C)C[C@H]1Oc2cc(C#CCC(C)C)ccc2S(=O)(=O)N([C@@H](C)CO)C[C@@H]1C	-2	-1	?	?	114*	24	98*
COc1ccc([N+](=O)[O-])cc1NC(=O)CN(c1ccccc1Cl)S(C)(=O)=O	0	·	·	·	·	·	·
C[C@H](CO)N1C[C@H](C)[C@@H](CN(C)Cc2ccc(-c3ccccc3)cc2)Oc2ccc(NC(=O)C3CC3)cc2CC1=O	1	-2	105*	106*	77	10	105*
Cc1ccc(S(=O)(=O)Nc2ccc3c(c2)C(=O)N([C@H](C)CO)C[C@@H](C)[C@H](CN(C)S(=O)(=O)c2c(C)noc2C)OCCCC[C@@H](C)O3)cc1	-6	0	?	112*	40	11	-16
C[C@H]1CN([C@@H](C)CO)S(=O)(=O)c2ccc(C3=CCCCC3)cc2O[C@@H]1CN(C)C(=O)Cc1ccccc1	0	-3	79	·	·	·	·
O=C(c1ccccn1)N1CC[C@@H]2[C@H](CO)Nc3ccc(-c4ccccc4)cc3[C@@H]21	·	2	91	·	·	·	·
C[C@@H]1CN([C@@H](C)CO)C(=O)c2cc(C3=CCCC3)cnc2O[C@@H]1CN(C)Cc1ccccc1	-1	-1	?	?	36	-11	17
COc1ccccc1C#Cc1ccc2c(c1)O[C@@H](CN(C)Cc1cccnc1)[C@@H](C)CN([C@@H](C)CO)S2(=O)=O	0	0	·	·	·	·	·
C[C@@H]1CN([C@H](C)CO)C(=O)c2cc(C#CCN(C)C)cnc2O[C@@H]1CN(C)Cc1ccccc1	-1	·	-45	·	·	·	·
SMILES	IDH1 mut inh	KDM4C inh	T cruzi growth-1	T cruzi growth-2	T cruzi growth-3	NIH3T3 tox	3T3 cytotox 2
Cc1cccc(C)c1N(CC(=O)NC1CCCCC1)S(C)(=O)=O	0	·	·	·	·	·	·
C[C@H](CO)N1C[C@H](C)[C@H](CN(C)S(=O)(=O)c2ccccc2)OCCCC[C@H](C)Oc2ccc(NC(=O)Nc3cccc4ccccc34)cc2C1=O	3	-1	90	·	·	·	·
O=C(COc1ccccc1[N+](=O)[O-])Nc1ccc2oc(-c3ccc(F)cc3Cl)nc2c1	1	·	·	·	·	·	·
C[C@H]1CN([C@@H](C)CO)S(=O)(=O)c2ccc(C#CC3CC3)cc2O[C@@H]1CN(C)C	-1	1	-99	·	·	·	·
CO[C@H]1CN(C)C(=O)c2ccc(NC(=O)c3ccccc3)cc2OC[C@@H](C)N(C)C[C@@H]1C	0	0	6	·	·	·	·
N#Cc1cc2c(nc1SCC(=O)Nc1ccc(Cl)cc1)CCCCCC2	0	·	·	·	·	·	·
OCCCNc1ncnc2scc(-c3ccc(Br)cc3)c12	3	·	·	·	·	·	·
COc1cc(NS(=O)(=O)c2ccccc2[N+](=O)[O-])c(OC)cc1Cl	0	·	·	·	·	·	·
COC(=O)c1ccc(NC(=O)CCn2nc(-c3ccc(Cl)cc3)c3ccccc3c2=O)cc1	0	·	·	·	·	·	·
COc1ccc(NC(=O)Nc2ccc3c(c2)C(=O)N([C@H](C)CO)C[C@@H](C)[C@H](CN(C)Cc2ccc(C(F)(F)F)cc2)O3)cc1	-1	11	-11	·	·	·	·
Cc1cccc(S(=O)(=O)N(C)C[C@H]2OCc3ccccc3-c3c(n(C)c4ccccc34)C(=O)N([C@H](C)CO)C[C@@H]2C)c1	·	-4	75	·	·	·	·
O=C(Nc1cccc(F)c1)N1CCCCN2[C@H](C1)[C@H](c1ccc(C#Cc3ccccc3)cc1)[C@@H]2CO	·	-2	100*	101*	?	15	38*
O=C(Nc1cccc(F)c1)N1CCCCN2[C@H](C1)[C@H](c1ccc(C#Cc3cccnc3)cc1)[C@@H]2CO	·	-1	93	·	·	·	·
CC(C)NC(=O)N(C)C[C@@H]1Oc2ncc(C#Cc3ccccc3F)cc2C(=O)N([C@@H](C)CO)C[C@H]1C	·	0	102*	81	48	32	61*
C[C@H](CO)N1C[C@H](C)[C@H](CN(C)S(=O)(=O)c2cccc(C#N)c2)OCc2ccccc2-c2c(n(C)c3ccccc23)C1=O	-3	0	101*	105*	42	-4	4
COc1ccccc1NC(=O)C1=C(C)Nc2ncnn2C1c1ccc(C(=O)O)cc1 (stereo not given)	0	·	·	·	·	·	·
CCS(=O)(=O)N1CCCCN2[C@H](CO)[C@@H](c3ccc(-c4cccc(C#N)c4)cc3)[C@@H]2C1	·	-2	108*	68	0	14	69*
